Data published in PubChem BioAssay AID624109 (Broad Institute, 2012).
Results filed as inconclusive are left out.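 How the source made its calls: active means curve reaches the -35% threshold at a concentration no more than twice the top valid dose, in duplicate at both wavelengths; inconclusive means no clear call, values can overlap the other calls; inactive means the rest, including effects opposite to the expected decrease.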

assay: inhibition of P. aeruginosa growth with EDDHA – absorbance 405 nm, dry powder, set 6, dose response (AID 624109); conditions: hits give low values; at 0.056 µM unless noted
Outline: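 Test system – P. aeruginosa ATCC 15692 bacteria · Input – final OD600 0.0000005 inoculum · Medium – succinate M9 medium at pH 7.0 with iron chelator EDDHA · Incubation – 24-30 h growth at 37 °C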

Max activity, inactive:
N#CC(c1ccc(Cl)cc1)c1ccccn1 (centres undefined) -55.2%
N#CC(c1ccc(F)cc1)c1cccc(Cl)n1 (centres undefined) -43.2% [at 0.16 µM]
COCCC(C#N)c1ccc(F)cc1 (centres undefined) -46.3% [at 0.5 µM]
CCCCC(C#N)c1ccccn1 (centres undefined) 1.07% [at 120 µM]
CN(C)CCCC(C#N)c1ccc(Cl)cc1 (centres undefined) -33.4%
CCCCC(C#N)c1ccc(F)cn1 (centres undefined) -30.6% [at 0.5 µM]
CCCCC(C#N)c1ccc(F)cc1 (centres undefined) -50.3% [at 1.5 µM]
COCCNC(C#N)c1ccc(Cl)cc1 (centres undefined) -29.7% [at 4.6 µM]
N#Cc1cccc(C(C#N)c2ccc(F)cc2)n1 (centres undefined) 19% [at 0.0195 µM]
CCCCC(C#N)c1ccc(Cl)cn1 (centres undefined) -57.2%
N#CC1c2ccc(Cl)cc2CCc2cccnc21 (centres undefined) -36.3% [at 4.6 µM]
CCCCC(C#N)c1ccc(Cl)cc1 (centres undefined) -39.1% [at 0.16 µM]
Clc1ccc(C(c2cccc(Cl)n2)c2nn[nH]n2)cc1 (centres undefined) 10.4% [at 13.5 µM]
COCCC(C#N)c1ccc(Cl)cc1 (centres undefined) -41.4%
